{"source": "ChEMBL document CHEMBL1177712", "about": "“Synthesis and characterization of in vitro and in vivo profiles of hydroxybupropion analogues: aids to smoking cessation” (J Med Chem, 2010)", "key": {"Mus musculus [1]": {"test_system": "Mus musculus", "assay": "Smoke cessation activity in sc dosed ICR mouse assessed as inhibition of nicotine-induced antinociception administered 15 mins before nicotine challenge measured after 5 mins of nicotine infusion by tail-flick assay", "type": "functional, organism-based", "procedure,_shortened": "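Radiant-heat tail-flick latency was read 5 min later (10 s cutoff; baseline 2–4 s) and expressed as %MPE. AD₅₀ came from at least four doses, with at least 8 mice per dose.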"}, "Mus musculus [2]": {"test_system": "Mus musculus", "assay": "Smoke cessation activity in sc dosed ICR mouse assessed as inhibition of nicotine-induced increase in locomotor activity administered 15 mins before nicotine challenge measured after 5 mins of nicotine infusion", "type": "functional, organism-based"}, "[3]": {"target": "Acetylcholine receptor; alpha1/beta1/delta/gamma (Homo sapiens, UniProt P02708+P07510+P11230+Q07001)", "sequence (P02708 whole entry)": "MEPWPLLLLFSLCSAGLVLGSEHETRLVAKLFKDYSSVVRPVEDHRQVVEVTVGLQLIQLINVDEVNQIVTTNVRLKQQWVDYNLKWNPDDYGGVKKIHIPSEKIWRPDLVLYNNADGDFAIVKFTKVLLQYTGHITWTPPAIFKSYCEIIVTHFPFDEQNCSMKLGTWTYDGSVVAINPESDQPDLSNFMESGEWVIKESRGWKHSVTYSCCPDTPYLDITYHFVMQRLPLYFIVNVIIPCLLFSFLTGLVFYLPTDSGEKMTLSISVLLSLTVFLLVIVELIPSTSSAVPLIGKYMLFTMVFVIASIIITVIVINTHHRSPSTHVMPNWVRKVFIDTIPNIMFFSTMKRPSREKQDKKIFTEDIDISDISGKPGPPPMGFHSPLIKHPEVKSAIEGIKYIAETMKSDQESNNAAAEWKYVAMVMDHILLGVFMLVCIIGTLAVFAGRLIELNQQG", "sequence (P07510 whole entry)": "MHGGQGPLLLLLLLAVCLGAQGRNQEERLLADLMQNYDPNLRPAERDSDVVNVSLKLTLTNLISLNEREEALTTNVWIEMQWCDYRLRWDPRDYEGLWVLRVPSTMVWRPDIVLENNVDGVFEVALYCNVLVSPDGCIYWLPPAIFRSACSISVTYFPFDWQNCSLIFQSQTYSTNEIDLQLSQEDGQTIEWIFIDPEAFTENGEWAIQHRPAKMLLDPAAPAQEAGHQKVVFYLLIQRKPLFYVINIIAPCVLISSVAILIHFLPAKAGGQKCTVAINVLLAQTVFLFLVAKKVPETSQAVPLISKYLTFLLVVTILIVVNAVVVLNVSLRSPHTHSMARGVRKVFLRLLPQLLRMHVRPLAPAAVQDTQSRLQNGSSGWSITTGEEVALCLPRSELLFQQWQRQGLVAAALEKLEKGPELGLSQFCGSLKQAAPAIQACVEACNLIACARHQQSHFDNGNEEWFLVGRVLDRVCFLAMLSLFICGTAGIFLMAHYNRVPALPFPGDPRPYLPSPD", "sequence (P11230 whole entry)": "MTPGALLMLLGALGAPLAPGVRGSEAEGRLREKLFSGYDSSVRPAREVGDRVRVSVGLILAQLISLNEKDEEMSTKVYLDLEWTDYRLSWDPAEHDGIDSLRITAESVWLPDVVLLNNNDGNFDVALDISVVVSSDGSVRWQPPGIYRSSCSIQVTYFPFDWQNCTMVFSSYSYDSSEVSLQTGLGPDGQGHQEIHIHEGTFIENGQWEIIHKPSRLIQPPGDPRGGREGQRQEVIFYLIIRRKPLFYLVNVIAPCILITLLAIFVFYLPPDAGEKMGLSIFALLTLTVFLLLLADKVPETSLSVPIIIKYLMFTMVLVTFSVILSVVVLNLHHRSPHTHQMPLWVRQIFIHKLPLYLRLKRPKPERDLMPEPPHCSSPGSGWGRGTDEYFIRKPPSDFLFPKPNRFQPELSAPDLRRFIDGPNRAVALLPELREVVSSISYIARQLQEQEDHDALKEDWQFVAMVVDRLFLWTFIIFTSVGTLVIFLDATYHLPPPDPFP", "sequence (Q07001 whole entry)": "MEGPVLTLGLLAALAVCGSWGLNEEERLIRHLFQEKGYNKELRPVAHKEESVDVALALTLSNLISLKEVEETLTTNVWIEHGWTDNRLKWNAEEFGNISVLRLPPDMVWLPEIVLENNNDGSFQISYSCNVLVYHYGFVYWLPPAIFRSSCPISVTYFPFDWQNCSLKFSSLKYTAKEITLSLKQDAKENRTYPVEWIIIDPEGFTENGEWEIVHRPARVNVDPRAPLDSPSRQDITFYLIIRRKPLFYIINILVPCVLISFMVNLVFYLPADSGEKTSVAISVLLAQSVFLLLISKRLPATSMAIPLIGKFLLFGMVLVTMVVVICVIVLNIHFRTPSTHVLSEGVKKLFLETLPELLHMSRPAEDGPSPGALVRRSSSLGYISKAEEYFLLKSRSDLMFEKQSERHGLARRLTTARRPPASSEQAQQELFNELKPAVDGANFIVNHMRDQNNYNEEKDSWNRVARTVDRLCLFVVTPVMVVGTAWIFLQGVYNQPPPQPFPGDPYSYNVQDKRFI", "assay": "Antagonist activity at alpha-1-beta-1-gamma-delta nicotinic receptor in human TE671 cells assessed as inhibition varbamylcholine-induced radiolabeled Rb+ influx at by liquid scintillation counting", "type": "functional, cell-based, TE-671", "procedure,_shortened": "(§1)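 ⁸⁶Rb⁺-loaded human cells were given a 5-min efflux with carbamylcholine at EC₈₀–EC₉₀ plus graded test ligand. Non-specific efflux, taken with 100 μM mecamylamine or buffer, was subtracted. IC₅₀ came from a Hill fit of three independent experiments, with SEM given as a multiplication factor.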"}, "[4]": {"target": "Sodium-dependent serotonin transporter (Homo sapiens, UniProt P31645)", "sequence (P31645 whole entry)": "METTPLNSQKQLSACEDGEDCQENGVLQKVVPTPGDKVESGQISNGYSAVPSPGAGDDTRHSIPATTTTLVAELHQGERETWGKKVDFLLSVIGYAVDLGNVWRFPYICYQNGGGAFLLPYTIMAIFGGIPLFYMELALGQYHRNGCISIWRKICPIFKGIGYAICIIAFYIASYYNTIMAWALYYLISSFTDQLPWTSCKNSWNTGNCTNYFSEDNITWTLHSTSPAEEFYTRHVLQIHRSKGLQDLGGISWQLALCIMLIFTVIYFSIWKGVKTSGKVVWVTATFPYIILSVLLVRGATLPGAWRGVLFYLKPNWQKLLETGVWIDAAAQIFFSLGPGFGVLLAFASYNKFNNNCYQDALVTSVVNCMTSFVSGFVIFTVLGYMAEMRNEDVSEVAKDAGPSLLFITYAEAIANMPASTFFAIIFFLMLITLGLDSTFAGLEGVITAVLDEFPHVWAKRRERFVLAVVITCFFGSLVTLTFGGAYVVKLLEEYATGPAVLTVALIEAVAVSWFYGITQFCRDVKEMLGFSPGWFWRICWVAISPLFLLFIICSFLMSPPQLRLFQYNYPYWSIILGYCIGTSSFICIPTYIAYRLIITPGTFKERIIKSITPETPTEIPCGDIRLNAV", "assay": "Inhibition of [3H]serotonin reuptake at human SERT expressed in HEK293 cells after 90 mins by scintillation counting", "type": "cell-based"}, "[5]": {"target": "T1, Neuronal acetylcholine receptor; alpha4/beta4 (Homo sapiens, UniProt P30926+P43681)", "T1 sequence (P30926 whole entry)": "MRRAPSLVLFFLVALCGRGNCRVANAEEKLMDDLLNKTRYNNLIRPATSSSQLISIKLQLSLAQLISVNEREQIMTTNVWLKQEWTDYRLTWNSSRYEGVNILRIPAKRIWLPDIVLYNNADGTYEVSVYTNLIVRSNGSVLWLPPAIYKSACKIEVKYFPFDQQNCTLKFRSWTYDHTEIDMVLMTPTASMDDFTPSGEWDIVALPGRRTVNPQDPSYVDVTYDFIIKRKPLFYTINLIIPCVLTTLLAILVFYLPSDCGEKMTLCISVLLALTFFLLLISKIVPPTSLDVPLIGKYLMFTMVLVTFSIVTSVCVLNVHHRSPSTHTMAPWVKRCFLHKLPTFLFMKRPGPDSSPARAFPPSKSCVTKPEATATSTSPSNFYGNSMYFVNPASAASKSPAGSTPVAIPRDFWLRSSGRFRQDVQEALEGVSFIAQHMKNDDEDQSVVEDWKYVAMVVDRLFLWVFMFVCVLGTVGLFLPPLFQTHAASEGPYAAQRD", "T1 sequence (P43681 whole entry)": "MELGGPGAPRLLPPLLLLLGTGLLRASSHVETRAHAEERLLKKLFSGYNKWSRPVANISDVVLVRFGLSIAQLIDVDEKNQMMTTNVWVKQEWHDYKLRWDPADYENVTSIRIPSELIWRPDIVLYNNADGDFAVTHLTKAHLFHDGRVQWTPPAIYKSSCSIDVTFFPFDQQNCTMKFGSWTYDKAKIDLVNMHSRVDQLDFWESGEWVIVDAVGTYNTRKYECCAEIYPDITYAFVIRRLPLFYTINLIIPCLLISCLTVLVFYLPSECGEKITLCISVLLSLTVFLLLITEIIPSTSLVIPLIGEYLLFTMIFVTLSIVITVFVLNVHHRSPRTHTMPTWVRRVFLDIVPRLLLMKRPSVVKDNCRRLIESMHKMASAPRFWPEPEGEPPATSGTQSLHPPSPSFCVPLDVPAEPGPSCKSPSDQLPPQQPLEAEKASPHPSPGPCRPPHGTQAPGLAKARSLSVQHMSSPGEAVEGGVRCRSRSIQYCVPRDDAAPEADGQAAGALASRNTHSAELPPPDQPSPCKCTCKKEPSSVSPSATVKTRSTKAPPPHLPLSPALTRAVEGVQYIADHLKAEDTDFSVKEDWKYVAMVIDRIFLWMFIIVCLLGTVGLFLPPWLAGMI", "assay": "Antagonist activity at alpha4beta4 nicotinic receptor in human SH-EP1 cells assessed as inhibition varbamylcholine-induced radiolabeled Rb+ influx at by liquid scintillation counting", "type": "functional, cell-based", "procedure,_shortened": "as §1"}, "Mus musculus [6]": {"test_system": "Mus musculus", "assay": "Smoke cessation activity in sc dosed ICR mouse assessed as inhibition of nicotine-induced antinociception administered 15 mins before nicotine challenge measured after 5 mins of nicotine infusion by hotplate assay", "type": "functional, organism-based", "procedure,_shortened": "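Male ICR mice (20–25 g) were pretreated with saline or test drug 15 min before nicotine at 2.5 mg/kg sc. They were tested 5 min later on a 55 °C hot plate (40 s cutoff), and the result was expressed as %MPE. AD₅₀ came from at least four doses, with at least 8 mice per dose.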"}, "[7]": {"target": "Sodium-dependent dopamine transporter (Homo sapiens, UniProt Q01959)", "sequence (Q01959 whole entry)": "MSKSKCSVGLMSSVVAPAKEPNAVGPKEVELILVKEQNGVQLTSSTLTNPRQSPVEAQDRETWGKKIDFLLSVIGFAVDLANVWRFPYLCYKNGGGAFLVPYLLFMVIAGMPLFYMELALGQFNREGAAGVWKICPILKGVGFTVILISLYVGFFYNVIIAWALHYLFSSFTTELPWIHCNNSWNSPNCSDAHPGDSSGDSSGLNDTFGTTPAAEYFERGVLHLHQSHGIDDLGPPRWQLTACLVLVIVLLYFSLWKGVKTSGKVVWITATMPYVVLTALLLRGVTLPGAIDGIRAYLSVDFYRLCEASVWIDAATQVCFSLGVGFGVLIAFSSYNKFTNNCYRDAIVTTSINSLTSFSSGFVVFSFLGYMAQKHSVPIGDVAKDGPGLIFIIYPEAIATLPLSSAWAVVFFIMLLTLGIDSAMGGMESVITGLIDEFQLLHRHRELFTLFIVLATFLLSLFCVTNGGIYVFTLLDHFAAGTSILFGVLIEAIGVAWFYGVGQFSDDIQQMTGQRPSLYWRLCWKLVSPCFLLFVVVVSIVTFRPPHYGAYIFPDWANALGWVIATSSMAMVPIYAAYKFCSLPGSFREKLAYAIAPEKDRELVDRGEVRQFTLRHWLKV", "assay": "Inhibition of [3H]dopamine reuptake at human DAT expressed in HEK293 cells after 90 mins by scintillation counting", "type": "cell-based", "procedure,_shortened": "(§2)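 Uptake of [³H]DA or [³H]NE was measured in HEK293 cells stably expressing human DAT or NET. Values are from three independent experiments, each run in triplicate.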"}, "[8]": {"target": "Neuronal acetylcholine receptor; alpha4/beta2 (Homo sapiens, UniProt P17787+P43681)", "assay": "Agonist activity at alpha4beta2 nicotinic receptor in human SH-EP1 cells assessed as induction of radiolabeled Rb+ influx at 0.005 to 100 uM by liquid scintillation counting", "type": "functional, cell-based", "procedure,_shortened": "(§3)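 Cells were labelled with ⁸⁶Rb⁺ for at least 4 h, then exposed for 5 min in efflux buffer (pH 7.4) to test ligand alone at ~5 nM to 100 μM. The lines were TE671/RD (muscle α1β1γδ), SH-SY5Y (α3β4*) and transfected SH-EP1-hα4β2 or -hα4β4. Efflux was Cerenkov-counted. Non-specific efflux was subtracted, and results were normalized to specific efflux from carbamylcholine (1 mM; 3 mM for SH-SY5Y).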"}, "[9]": {"target": "T1, Neuronal acetylcholine receptor; alpha4/beta4", "assay": "Agonist activity at alpha4beta4 nicotinic receptor in human SH-EP1 cells assessed as induction of radiolabeled Rb+ influx at 0.005 to 100 uM by liquid scintillation counting", "type": "functional, cell-based", "procedure,_shortened": "as §3"}, "[10]": {"target": "Sodium-dependent noradrenaline transporter (Homo sapiens, UniProt P23975)", "sequence (P23975 whole entry)": "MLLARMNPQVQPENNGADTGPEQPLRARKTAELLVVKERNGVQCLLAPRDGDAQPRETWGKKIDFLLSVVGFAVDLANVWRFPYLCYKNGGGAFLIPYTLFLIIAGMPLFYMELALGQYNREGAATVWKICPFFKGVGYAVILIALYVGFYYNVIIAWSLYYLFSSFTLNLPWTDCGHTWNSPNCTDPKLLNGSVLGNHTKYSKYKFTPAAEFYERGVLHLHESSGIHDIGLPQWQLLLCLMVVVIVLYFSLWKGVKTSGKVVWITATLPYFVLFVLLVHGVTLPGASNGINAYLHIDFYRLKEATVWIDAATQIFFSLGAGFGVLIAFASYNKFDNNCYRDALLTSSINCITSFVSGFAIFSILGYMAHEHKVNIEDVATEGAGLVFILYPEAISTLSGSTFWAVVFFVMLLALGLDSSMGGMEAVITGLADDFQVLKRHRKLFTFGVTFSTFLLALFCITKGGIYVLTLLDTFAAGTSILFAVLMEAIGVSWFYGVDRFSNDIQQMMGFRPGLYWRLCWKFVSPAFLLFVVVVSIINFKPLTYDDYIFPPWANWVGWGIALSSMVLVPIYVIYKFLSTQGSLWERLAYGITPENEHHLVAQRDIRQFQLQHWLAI", "assay": "Inhibition of [3H]norepinephrine reuptake at human NET expressed in HEK293 cells after 90 mins by scintillation counting", "type": "cell-based", "procedure,_shortened": "as §2"}, "Mus musculus [11]": {"test_system": "Mus musculus", "assay": "Toxicity in sc dosed ICR mouse assessed occurrence of sedation", "type": "organism-based", "settings": "in vivo"}, "Mus musculus [12]": {"test_system": "Mus musculus", "assay": "Toxicity in sc dosed ICR mouse assessed occurrence of convulsion", "type": "organism-based", "settings": "in vivo"}, "SH-SY5Y": {"test_system": "SH-SY5Y", "assay": "Selectivity ratio of IC50 for alpha3beta4 nicotinic receptor in human SH-SY5Y cells to IC50 for IC50 for human NET", "type": "cell-based"}, "Mus musculus [13]": {"test_system": "Mus musculus", "assay": "Smoke cessation activity in sc dosed ICR mouse assessed as inhibition of nicotine-induced hypothermia administered 15 mins before nicotine challenge measured after 30 mins of nicotine infusion", "type": "functional, organism-based", "procedure,_shortened": "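Male ICR mice (20–25 g) were pretreated with test drug or saline 15 min before nicotine at 2.5 mg/kg sc. Rectal temperature was taken before and 30 min after nicotine, and the change was calculated. Room temperature was 21–24 °C. AD₅₀ came from at least four doses, with at least 8 mice per dose.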"}, "SH-EP1": {"test_system": "SH-EP1", "assay": "Selectivity ratio of IC50 for alpha4beta2 nicotinic receptor in human SH-EP1 cells to IC50 for IC50 for human NET", "type": "cell-based"}}, "note": "Activity calls are given as the source filed them.", "data": [{"smiles": "CCC[C@@H]1NC(C)(C)CO[C@@]1(O)c1cccc(Cl)c1", "values": [{"measurement": "IC50", "setting": "Mus musculus [1]", "result": 0.004, "unit": "mg/kg"}, {"measurement": "IC50", "setting": "Mus musculus [2]", "result": 4.7, "unit": "mg/kg"}, {"measurement": "IC50", "setting": "[3]", "result": 10, "unit": "µM"}, {"measurement": "IC50", "setting": "[4]", "result": 4.13, "unit": "µM"}, {"measurement": "IC50", "setting": "[5]", "result": 18, "unit": "µM"}, {"measurement": "IC50", "setting": "Mus musculus [6]", "result": "> 15", "unit": "mg/kg"}, {"measurement": "IC50", "setting": "[7]", "result": 0.03, "unit": "µM"}, {"measurement": "Activity", "setting": "[8]", "result": "inactive"}, {"measurement": "Activity", "setting": "[9]", "result": "inactive"}, {"measurement": "IC50", "setting": "[10]", "result": 0.031, "unit": "µM"}, {"measurement": "Activity", "setting": "Mus musculus [11]", "result": "Non-toxic"}, {"measurement": "Activity", "setting": "Mus musculus [12]", "result": "Non-toxic"}, {"measurement": "Ratio IC50", "setting": "SH-SY5Y", "result": 154}, {"measurement": "IC50", "setting": "Mus musculus [13]", "result": "> 15", "unit": "mg/kg"}, {"measurement": "Ratio IC50", "setting": "SH-EP1", "result": 240}]}]}
